Assay results published in PubChem BioAssay.
Inconclusive results are not listed.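 How the source made its calls, unless noted: active means cell viability at or below a set limit in both duplicate runs, the limit being the all-compound median minus 4 SD (cut at about 23% in these data, passing the limit was not always enough); inconclusive means no clear call, values can overlap the other calls; inactive means the rest.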

Tests used:
[1] = S. cerevisiae growth inhibition in permissive medium (OD615), pilot counter-assay for S. cerevisiae lifespan shortening project, permissive growth control (AID 705;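 active means growth inhibition above 25% in both replicates, a cutoff set 3 SD above the mean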); settings: OD615, 24 h, at 10 µM, stronger effect = higher value
Outline: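 System: engineered DeaD yeast; Medium: permissive raffinose/galactose medium; Compound dosing: 10 µM single dose, 0.25% DMSO; Incubation: 4 h cell pre-growth, 24 h exposure at 30 °C; Technique: OD at 615 nm; Evaluation: growth inhibition from lowered OD615 after 24 h.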

[2] = S. cerevisiae growth inhibition in restrictive medium, OD615, pilot screen, restrictive growth control, yeast lifespan reduction project (AID 706;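 active means growth inhibition above a set limit, 3 SD over mean compound inhibition, in both replicates, cut at about 43% in these data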;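 further: modified DeaD lifespan yeast strain shifted to restrictive glucose medium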); settings: OD615, 48 h, at 10 µM, stronger effect = higher value
Outline: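 Material: modified S. cerevisiae; buffer or medium: CSMM-D glucose medium; doses: one concentration, 10 µM final, 0.25% DMSO; incubation: 48 h compound exposure at 30 °C; detection: optical density at 615 nm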

[3] = doxorubicin toxicity protection in MRP-1 cells – H69AR cells, CellTiter-Glo, duplicate, MRP-1 activator project, pilot screen (AID 807;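 active means viability increase at or above a cutoff of the median across tested compounds plus 3 SD, cut at about 8.5% in these data, passing the limit was not always enough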;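 further: compound pretreatment 18-22 h then 72 h combined with doxorubicin; 0% = doxorubicin alone and 100% = vehicle without doxorubicin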); settings: H69AR viability with doxorubicin, CellTiter-Glo luminescence; at 10 µM; stronger effect = higher value
[4] = viability of HCT116 without oncogenic beta-catenin – human colon tumor cells, pilot screen (AID 823); settings: HCT116 beta-catenin knockout viability, CellTiter-Glo, 60 h; at 10 µM; stronger effect = lower value;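 further: 0% = wells killed by 20 µM Hyamine and 100% = untreated DMSO cell wells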
[5] = viability of PTEN-null HCT116 cells – cell-based, HCT116 clonal line, CellTiter-Glo, pilot screen (AID 824;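 active means viability at or below 27.92% in each of two runs, the all-compound median minus 4 SD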;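 further: 0% = 20 µM Hyamine control and 100% = vehicle cell control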); settings: HCT116 PTEN-deleted viability, 60 h, at 10 µM, stronger effect = lower value
[6] = RAM pathway blockade in budding yeast – dse1pr::URA3 reporter, 5-FOA selection, pilot screen (AID 869;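 active means inhibition over a set limit, the all-compound mean plus 3 SD, in both replicate runs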;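 further: 0% = DMSO wells with no growth and 100% = 10 µM 1-NA-PP1 with full growth; RAM network block rescues cells from 5-FOA so hits raise OD615 growth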); settings: S. cerevisiae dse1pr::URA3 5-FOA growth, OD615, 2 d; at 10 µM; stronger effect = higher value; strain carries analog-sensitive mutant Cbk1 kinase
[7] = RAM signaling pathway blockade in yeast – S. cerevisiae, Pdr1DBD-CYC8 efflux-inhibited sensitized strain, primary screen (AID 1298;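 active means RAM network inhibition above 8.4% in each of two replicates, 3 SD over the compound average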;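 further: 0% = DMSO untreated cells without growth and 100% = 10 µM 1-NA-PP1 full growth; higher means more yeast growth rescued from 5-FOA killing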); settings: S. cerevisiae cbk1-as DSE1-URA3 strain, 5-FOA growth OD615, 2 d; at 50 µM; stronger effect = higher value

COc1ccc(NC(=O)N(CCCN2CCOCC2)Cc2cccnc2)c(OC)c1
inactive: growth inhibition [1] -7.71% | growth inhibition [2] -3.92% | viability increase [3] -1.79% | viability [4] 100% | viability [5] 103% | inhibition [6] 1.03% | RAM network inhibition [7] 1.81%

OC(C#CCN1CCOCC1)c1cccs1 (stereo not drawn)
inactive: growth inhibition [1] -5.03% | growth inhibition [2] 2.95% | viability increase [3] -0.71% | viability [4] 102% | viability [5] 98.4% | inhibition [6] 2.15% | RAM network inhibition [7] 4.66%

Cc1ccccc1NC(=O)CSC(N)=O
inactive: growth inhibition [1] -1.39% | growth inhibition [2] 14.1% | viability increase [3] -4.63% | viability [4] 89.4% | viability [5] 91% | inhibition [6] 0.48% | RAM network inhibition [7] 8.45%

CCn1c(=NC(=O)c2ccc(N3C(=O)CCC3=O)cc2)sc2c(OC)ccc(OC)c21
inactive: growth inhibition [1] -5.79% | growth inhibition [2] -11.5% | viability increase [3] -0.73% | viability [4] 97.9% | viability [5] 92.7% | inhibition [6] 1.86% | RAM network inhibition [7] 8.5%

O=C(NCCCN1CCCC1=O)c1ccc2c(c1)ncn2C1CCCCC1
inactive: growth inhibition [1] 0.37% | growth inhibition [2] 2.91% | viability increase [3] 1.87% | viability [4] 105% | viability [5] 109% | inhibition [6] 0.03% | RAM network inhibition [7] 10.9%

N#CC1=C(N)Oc2n[nH]c(-c3ccccc3)c2C1c1cccc(OC(=O)N2CCOCC2)c1 (stereo not drawn)
inactive: growth inhibition [1] -12.4% | growth inhibition [2] 2.86% | viability increase [3] -2.68% | viability [4] 97.6% | viability [5] 104% | inhibition [6] 2.34% | RAM network inhibition [7] 5.62%

Cc1cc(NC(=O)c2cc(C3CC3)on2)n(-c2ccccc2)n1
inactive: growth inhibition [1] -16.2% | growth inhibition [2] -17.8% | viability increase [3] -0.45% | viability [4] 101% | viability [5] 99.6% | inhibition [6] 0.355% | RAM network inhibition [7] 8.58%

Cc1ccc(CNC(=O)CN(C)S(=O)(=O)c2cccc3cccnc23)cc1
inactive: growth inhibition [1] -2.75% | growth inhibition [2] 6.15% | viability increase [3] -1.21% | viability [4] 99.4% | viability [5] 92.9% | inhibition [6] 2.25% | RAM network inhibition [7] -1.33%

CCC1(C)OC(=O)N2CCc3c(C)[nH]c4c(C)ccc(c34)C21C (stereo not drawn)
inactive: growth inhibition [1] -14.7% | growth inhibition [2] -17.8% | viability increase [3] -1.6% | viability [4] 95.9% | viability [5] 91.3% | inhibition [6] 2.15% | RAM network inhibition [7] 1.06%

CCc1ccc(NC(=O)c2ccc3c(c2)C(=O)N(Cc2ccco2)C3=O)cc1
inactive: growth inhibition [1] -3.35% | growth inhibition [2] 7.26% | viability increase [3] -2.41% | viability [4] 93.6% | viability [5] 89.6% | inhibition [6] 0.185% | RAM network inhibition [7] 1.5%

CCCCCc1nnc(NC(=O)OCCC)s1
inactive: growth inhibition [1] -1% | growth inhibition [2] 14.7% | viability increase [3] -3.57% | viability [4] 97.8% | viability [5] 91.2% | inhibition [6] 0.63% | RAM network inhibition [7] -0.93%

CC1CCC(NC(=O)c2cc3c(=O)n(C)c4ccccc4c3n2C)CC1 (stereo not drawn)
inactive: growth inhibition [1] -12.8% | growth inhibition [2] -9.28% | viability increase [3] -4.41% | viability [4] 76.8% | viability [5] 66% | inhibition [6] 2.25% | RAM network inhibition [7] 4.58%

CCOc1ccc(C2C(C(=O)Nc3ccc(F)cc3)=C(C)Nc3nc(CCCO)nn32)cc1 (stereo not drawn)
inactive: growth inhibition [1] -12.5% | growth inhibition [2] 12.8% | viability increase [3] -0.6% | viability [4] 96.6% | viability [5] 91.5% | inhibition [6] 0.87% | RAM network inhibition [7] 1.21%

Cn1c(SCC(=O)Nc2cccc(F)c2)nnc1-c1cccnc1
inactive: growth inhibition [1] -4.63% | growth inhibition [2] -4.04% | viability increase [3] 0.87% | viability [4] 105% | viability [5] 104% | inhibition [6] 0.035% | RAM network inhibition [7] 3.15%

COC(=O)C1=C(C)Nc2ccc(C)cc2S1
inactive: growth inhibition [1] 14.1% | growth inhibition [2] 29.2% | viability increase [3] -2.27% | viability [4] 98.8% | viability [5] 100% | inhibition [6] 1.25% | RAM network inhibition [7] 3.11%

CC(NC(=O)COc1ccccc1)C(c1ccccc1)N1CCN(C)CC1 (stereo not drawn)
inactive: growth inhibition [1] -4.2% | growth inhibition [2] -7.49% | viability increase [3] -3.94% | viability [4] 97% | viability [5] 96.8% | inhibition [6] 1.02% | RAM network inhibition [7] 4.65%

CCN1CCN(C(=O)c2cc3c(=O)oc4ccc(C)cc4c3s2)CC1
inactive: growth inhibition [1] -12.6% | growth inhibition [2] -16.2% | viability increase [3] -2.18% | viability [4] 102% | viability [5] 93.7% | inhibition [6] 0.905% | RAM network inhibition [7] 1.3%

NC(=O)CSc1nnc(Cn2c(=O)sc3ccccc32)n1CCc1ccccc1
inactive: growth inhibition [1] 1.14% | growth inhibition [2] 26.2% | viability increase [3] -1.54% | viability [4] 101% | viability [5] 94.2% | inhibition [6] 0.275% | RAM network inhibition [7] 4.54%

O=C1CCCc2c1[nH]c1c(Br)cccc21
inactive: growth inhibition [1] 5.96% | growth inhibition [2] -1.3% | viability increase [3] 0.96% | viability [4] 108% | viability [5] 105% | inhibition [6] 0.425% | RAM network inhibition [7] 3.4%

CN(CCCC(=O)Nc1nccs1)S(=O)(=O)c1ccc(Cl)cc1
inactive: growth inhibition [1] -0.375% | growth inhibition [2] 0.355% | viability increase [3] -1.24% | viability [4] 110% | viability [5] 97.7% | inhibition [6] 1.51% | RAM network inhibition [7] 0.41%

COc1ccc(C(=O)/C(C)=N/O)cc1OC
inactive: growth inhibition [1] -15.6% | growth inhibition [2] -1.75% | viability increase [3] -0.59% | viability [4] 90.5% | viability [5] 88.6% | inhibition [6] 1.42% | RAM network inhibition [7] 2.98%

O=C(NCCCn1ccnc1)c1cccc(S(=O)(=O)Nc2ccccc2F)c1
inactive: growth inhibition [1] -13.9% | growth inhibition [2] -26.1% | viability increase [3] -0.61% | viability [4] 92.3% | viability [5] 92.8% | inhibition [6] 2.51% | RAM network inhibition [7] 5.99%

COc1ccc(OC)c(N(CC(=O)O)S(=O)(=O)c2ccc(OC)c(OC)c2)c1
inactive: growth inhibition [1] -2.7% | growth inhibition [2] -11.1% | viability increase [3] -0.41% | viability [4] 98.9% | viability [5] 94% | inhibition [6] 2.03% | RAM network inhibition [7] 4.23%

COc1cc(OC)cc(C(=O)NCC2CCCO2)c1 (stereo not drawn)
inactive: growth inhibition [1] -7.69% | growth inhibition [2] 10.1% | viability increase [3] -1.51% | viability [4] 94.6% | viability [5] 91.7% | inhibition [6] 0.465% | RAM network inhibition [7] 0.29%
